Active and inactive are the calls of the source. The calls are words filed in the database; no cut-off is given here.
Tests used:
[1] = target: Mu-type opioid receptor (Homo sapiens) (UniProt P35372); assay: Displacement of [3H]DAMGO from mu opioid receptor (unknown origin) at 1 uM after 120 mins
Homo sapiens = organism: Homo sapiens; assay: Displacement of [3H]DADLE from delta2 opioid receptor (unknown origin) at 1 uM after 120 mins
[2] = target: Cannabinoid receptor 2 (Homo sapiens) (UniProt P34972); assay: Displacement of [3H]WIN55212-2 from CB2 receptor (unknown origin) at 1 uM after 120 mins
Albumin = Albumin (Homo sapiens, UniProt P02768); assay: Binding affinity to human serum albumin at 5 uM after 12 mins by HPLC-MS analysis relative to control; format: ADME; conditions: isolated protein, 0.2 h
[3] = Half life in human liver microsomes at 1 to 5 uM by HPLC-MS analysis; format: ADME, Microsome
How it was run: (§1)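 Incubation mixtures pre-equilibrated at 37 °C with NADPH and MgCl2, then rat or human liver microsomes added to start the reaction. Aliquots were withdrawn and quenched at several time points, and percent parent remaining was measured by HPLC-MS and plotted against time. t1/2 was taken from the slope of peak area over time and used to calculate CLint.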

[4] = Half life in Sprague-Dawley rat liver microsomes at 1 to 5 uM by HPLC-MS analysis; format: ADME, Microsome; how it was run: as §1
[5] = target: T1, 5-hydroxytryptamine receptor 1A (Rattus norvegicus, UniProt P19327); assay: Displacement of [3H]-8-OH-DPAT from 5-HT1A receptor in Sprague-Dawley rat cerebral cortex after 15 mins; format: tissue-based
T1 sequence (P19327 whole entry): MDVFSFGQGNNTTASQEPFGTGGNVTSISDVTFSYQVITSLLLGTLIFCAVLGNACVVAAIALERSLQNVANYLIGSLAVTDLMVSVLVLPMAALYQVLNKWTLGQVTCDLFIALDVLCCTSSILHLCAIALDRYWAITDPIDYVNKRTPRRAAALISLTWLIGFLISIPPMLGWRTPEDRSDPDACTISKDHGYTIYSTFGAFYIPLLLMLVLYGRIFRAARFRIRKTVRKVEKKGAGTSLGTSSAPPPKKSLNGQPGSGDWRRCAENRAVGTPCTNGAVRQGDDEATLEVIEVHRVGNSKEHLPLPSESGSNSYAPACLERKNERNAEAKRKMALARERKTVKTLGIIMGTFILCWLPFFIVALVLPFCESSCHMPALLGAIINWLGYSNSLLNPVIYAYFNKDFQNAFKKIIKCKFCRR

[6] = target: 5-hydroxytryptamine receptor 4 (Rattus norvegicus, UniProt Q62758); assay: Displacement of [3H]GR113808 from 5-HT4 receptor in Sprague-Dawley rat striatum after 30 mins
[7] = target: T2, 5-hydroxytryptamine receptor 3A (Rattus norvegicus, UniProt P35563); assay: Displacement of [3H]LY 278584 from 5-HT3 receptor in Sprague-Dawley rat cerebral cortex after 30 mins; format: tissue-based
T2 sequence (P35563 whole entry): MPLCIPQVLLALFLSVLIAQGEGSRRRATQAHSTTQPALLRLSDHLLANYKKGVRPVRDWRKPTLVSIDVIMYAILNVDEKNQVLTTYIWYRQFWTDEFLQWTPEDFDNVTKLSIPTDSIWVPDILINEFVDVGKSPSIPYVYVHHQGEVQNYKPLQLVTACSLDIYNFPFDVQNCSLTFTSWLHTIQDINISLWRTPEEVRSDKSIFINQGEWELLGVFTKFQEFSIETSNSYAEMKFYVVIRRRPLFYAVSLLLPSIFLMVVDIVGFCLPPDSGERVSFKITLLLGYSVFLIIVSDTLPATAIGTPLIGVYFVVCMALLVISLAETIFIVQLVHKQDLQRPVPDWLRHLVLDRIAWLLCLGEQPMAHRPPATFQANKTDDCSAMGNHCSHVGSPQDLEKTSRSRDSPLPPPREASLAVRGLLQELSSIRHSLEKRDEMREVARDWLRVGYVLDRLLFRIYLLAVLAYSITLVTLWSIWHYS

Sequence of Mu-type opioid receptor (Homo sapiens) (P35372 whole entry): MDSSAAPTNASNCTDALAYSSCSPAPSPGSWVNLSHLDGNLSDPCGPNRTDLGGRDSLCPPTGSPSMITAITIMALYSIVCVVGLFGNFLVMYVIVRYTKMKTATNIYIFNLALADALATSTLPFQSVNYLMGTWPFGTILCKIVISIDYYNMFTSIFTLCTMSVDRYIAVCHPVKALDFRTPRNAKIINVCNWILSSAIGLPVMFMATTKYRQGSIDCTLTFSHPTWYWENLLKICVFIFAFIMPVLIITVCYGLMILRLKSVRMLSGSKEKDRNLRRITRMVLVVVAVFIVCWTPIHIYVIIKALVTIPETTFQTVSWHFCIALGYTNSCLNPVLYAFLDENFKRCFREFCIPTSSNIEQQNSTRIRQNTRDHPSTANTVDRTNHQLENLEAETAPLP
Sequence of 5-hydroxytryptamine receptor 4 (Q62758 whole entry): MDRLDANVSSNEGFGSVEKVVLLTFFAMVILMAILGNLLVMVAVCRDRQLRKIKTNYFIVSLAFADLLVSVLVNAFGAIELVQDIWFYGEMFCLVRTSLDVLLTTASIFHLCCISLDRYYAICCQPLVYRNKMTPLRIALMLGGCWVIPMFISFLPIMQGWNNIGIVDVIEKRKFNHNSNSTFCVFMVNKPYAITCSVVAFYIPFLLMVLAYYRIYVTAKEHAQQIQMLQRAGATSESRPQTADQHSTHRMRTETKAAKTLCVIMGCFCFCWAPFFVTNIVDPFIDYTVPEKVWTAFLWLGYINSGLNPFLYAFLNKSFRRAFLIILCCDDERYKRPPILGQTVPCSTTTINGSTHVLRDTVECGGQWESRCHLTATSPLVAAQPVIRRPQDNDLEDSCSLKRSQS
Sequence of Albumin (P02768 whole entry): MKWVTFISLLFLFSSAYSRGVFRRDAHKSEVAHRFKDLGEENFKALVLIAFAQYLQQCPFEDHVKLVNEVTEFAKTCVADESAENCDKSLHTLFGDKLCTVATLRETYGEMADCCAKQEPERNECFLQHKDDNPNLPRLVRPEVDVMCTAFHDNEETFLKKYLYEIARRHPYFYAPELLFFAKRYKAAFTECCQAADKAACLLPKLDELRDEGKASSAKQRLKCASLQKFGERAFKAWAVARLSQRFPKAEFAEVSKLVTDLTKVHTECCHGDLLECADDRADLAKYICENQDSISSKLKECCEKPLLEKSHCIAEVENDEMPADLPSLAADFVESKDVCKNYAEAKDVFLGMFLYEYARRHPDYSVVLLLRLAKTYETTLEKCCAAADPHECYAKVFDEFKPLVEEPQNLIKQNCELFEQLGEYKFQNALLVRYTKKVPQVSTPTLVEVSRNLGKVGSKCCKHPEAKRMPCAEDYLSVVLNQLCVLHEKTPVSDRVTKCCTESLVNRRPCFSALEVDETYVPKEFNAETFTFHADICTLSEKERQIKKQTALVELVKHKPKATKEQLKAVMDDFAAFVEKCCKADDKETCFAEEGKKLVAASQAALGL
Sequence of Cannabinoid receptor 2 (Homo sapiens) (P34972 whole entry): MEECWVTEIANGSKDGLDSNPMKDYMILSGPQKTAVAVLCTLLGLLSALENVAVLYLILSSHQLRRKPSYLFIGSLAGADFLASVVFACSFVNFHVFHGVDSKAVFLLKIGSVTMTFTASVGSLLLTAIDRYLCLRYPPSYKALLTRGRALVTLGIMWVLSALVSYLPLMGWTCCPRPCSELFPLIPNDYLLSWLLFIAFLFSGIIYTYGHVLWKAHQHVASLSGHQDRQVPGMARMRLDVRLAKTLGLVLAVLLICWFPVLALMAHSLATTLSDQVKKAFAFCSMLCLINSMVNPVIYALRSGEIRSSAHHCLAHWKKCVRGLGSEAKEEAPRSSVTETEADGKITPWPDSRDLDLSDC

inhibition [1]: inactive | inhibition (Homo sapiens): inactive | inhibition [2]: inactive | Activity (Albumin): 25% | half-life at up to 5 µM [3]: 179 min | half-life at up to 5 µM [4]: 13.1 min | Ki [5]: 2.3 nM | Ki [6]: > 1000 nM | Ki [7]: > 1000 nM
SMILES: CCOc1ccccc1OCCNCCCCN1C(=O)C2CCCN2C1=O.Cl (centres undefined)

— ChEMBL document CHEMBL2429786, “New serotonin 5-HT1A receptor agonists endowed with antinociceptive activity in vivo” (J Med Chem, 2013)
